Assay results gathered from unrelated publications.
Compare with care: the assays were run in different laboratories.
Target: Serine/threonine-protein kinase PLK2 (PLK2, Homo sapiens, UniProt Q9NYY3)

With `Cc1c(NC(=O)c2cc(C(N)=O)nc3cc(F)ccc23)c(C(F)(F)F)nn1Cc1ccc(C(C)(C)C)cc1` the remaining binding was 100% (cell-free assay; competition with immobilised ligand; 1 µM).
The remaining binding of `COc1cnc(Nc2cccc(S(N)(=O)=O)c2)nc1N1CCN(c2ccccc2)CC1` is reported as 94% (binding; competition with immobilised ligand; 1 µM).
For `Cc1nc(C2CCN(C(=O)c3ccc(OC(F)(F)F)cc3N)CC2)c2ncc(N3CCN(C)CC3)cc2n1`, the remaining binding was 74% (cell-free assay; competition with immobilised ligand; 1 µM).
For `CN(C)c1ncc(F)c(-c2cnn3ncccc23)n1`, the remaining binding was 78% (binding; 1 µM).
`C[C@@H]1CN(c2cc(-c3n[nH]c4ccc(OC5(C)CC5)cc34)ncn2)C[C@H](C)O1` has a remaining binding of 76% (cell-free assay; competition with immobilised ligand; 0.1 µM).
With `COc1ncc2cc3ccccc3nc2c1C#N` the remaining binding was 45% (cell-free assay; competition with immobilised ligand; 5 µM).
`COc1ccnn2ncc(-c3ccnc(N(C)C)n3)c12` has a remaining binding of 93% (binding; 1 µM).
`O=C(Nc1c[nH]nc1C(=O)NC1CCNCC1)c1cc(F)cc(F)c1` gave a remaining binding of 92% (binding; competition with immobilised ligand; 1 µM).
The remaining binding of `O=C(c1ccc(Nc2ncc(Cl)c(-c3cc4ccccc4s3)n2)cc1)N1CCC(N2CCCC2)CC1` is reported as 68% (binding; competition with immobilised ligand; 1 µM).
For `C[C@H]1CCN(c2nccc(-c3cnn4ncccc34)n2)C1`, the remaining binding was 91% (binding; 1 µM).
`NS(=O)(=O)c1cc(NC(=O)C2(c3ccccc3Cl)CC2)ccc1Oc1cccc(Cl)c1` gave a remaining binding of 84% (cell-free assay; competition with immobilised ligand; 1 µM).
`Nc1ncc2c(n1)-c1c([nH]c3ccc(C#CC4CC4)cc13)CCCC2` gave a remaining binding of 91% (binding; competition with immobilised ligand; 1 µM).
The remaining binding of `CCN1CCN(Cc2ccc(C(=O)Nc3ccc(C)c(Oc4ccc5c(c4)CC(=O)N5)c3)cc2C(F)(F)F)CC1` is reported as 66% (binding; competition with immobilised ligand; 1 µM).
For `CN(C)CC#Cc1ccc(OCCCc2sc(N3CCc4cccc(C(=O)Nc5nc6ccccc6s5)c4C3)nc2C(=O)O)c(F)c1`, the remaining binding was 94% (cell-free assay; competition with immobilised ligand; 1 µM).
With `CC1CCCN1c1nccc(-c2cnn3ncccc23)n1` (centres unmarked) the remaining binding was 100% (binding; 1 µM).
`O=C(c1ccc(Nc2ncc(Cl)c(-c3ccc(Cl)s3)n2)cc1)N1CCC(N2CCCC2)CC1` has a remaining binding of 47% (binding; competition with immobilised ligand; 1 µM).
`N[C@H]1CCN(c2nccc(-c3cnn4ncccc34)n2)C1` has a remaining binding of 71% (binding; 1 µM).
`Cc1cnc(Nc2ccc(C(=O)N3CCC(N4CCCC4)CC3)cc2)nc1-c1cc2ccccc2s1` has a remaining binding of 52% (binding; competition with immobilised ligand; 1 µM).
`CN(c1nccc(-c2cnn3ncccc23)n1)C1CC1` has a remaining binding of 88% (binding; 1 µM).
With `N#Cc1ccc(Nc2ccc3[nH]c(=O)[nH]c3c2)c(Cl)c1` the remaining binding was 86% (cell-free assay; competition with immobilised ligand; 1 µM).
